This note sets out measurements from ChEMBL document CHEMBL1921707 (J Med Chem, 2011).

Each structure is given as a SMILES string.

Common to all, as to assay type: cell-based
Test [1] concerns the target Histamine H3 receptor (Homo sapiens, UniProt Q9Y5N1). The test can be described thus: Displacement of [3H]histamine from human H3 receptor expressed in HEK293 cells after 1 to 1.5 hrs by scintillation counting. On the technique in general: Displacement assays read how much labelled ligand stays bound in the presence of the test substance.
The target in test [2] is Histamine H4 receptor (Homo sapiens, UniProt Q9H3N8). The test can be described thus: Displacement of [3H]histamine from human H4 receptor expressed in HEK293 cells after 1 to 1.5 hrs by scintillation counting.
For test [3], the target named is Histamine H4 receptor (Homo sapiens, UniProt Q9H3N8, T178A). Put plainly: Displacement of [3H]histamine from human H4 receptor T5.42A mutant expressed in HEK293 cells after 1 to 1.5 hrs by scintillation counting.
The target of test [4] is Histamine H4 receptor (Homo sapiens, UniProt Q9H3N8, T323M). Put plainly: Displacement of [3H]histamine from human H4 receptor T6.55M mutant expressed in HEK293 cells after 1 to 1.5 hrs by scintillation counting.
In test [5] the target is Histamine H4 receptor (Homo sapiens, UniProt Q9H3N8, Q347L). The test can be described thus: Displacement of [3H]histamine from human H4 receptor Q7.42L mutant expressed in HEK293 cells after 1 to 1.5 hrs by scintillation counting.
Test [6] deals with Histamine H4 receptor (Homo sapiens, UniProt Q9H3N8, N147Y). The test can be described thus: Displacement of [3H]histamine from human H4 receptor N4.57Y mutant expressed in HEK293 cells after 1 to 1.5 hrs by scintillation counting.
Test [7] deals with Histamine H4 receptor (Homo sapiens, UniProt Q9H3N8, V102A). The test can be described thus: Displacement of [3H]histamine from human H4 receptor V3.40A mutant expressed in HEK293 cells after 1 to 1.5 hrs by scintillation counting.
The target of test [8] is Histamine H4 receptor (Homo sapiens, UniProt Q9H3N8, E182Q). Put plainly: Displacement of [3H]JNJ7777120 from human H4 receptor E5.46Q mutant expressed in HEK293 cells after 1 to 1.5 hrs by scintillation counting. The gist of the method:
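HEK293T cells transiently transfected (PEI method) with human H4R E5.46Q cDNA, membranes harvested 2 days later. Crude membranes in 50 mM Tris-HCl pH 7.4 with ~10 nM [3H]JNJ-7777120 and compound at 1 pM to 0.1 mM, room temperature, shaking. Separation by filtration on PEI-presoaked GF/C, ice-cold Tris washes. pKi as mean ± SEM of at least three experiments run in triplicate.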

Histamine H4 receptor (Homo sapiens, UniProt Q9H3N8), sequence (Q9H3N8 whole entry): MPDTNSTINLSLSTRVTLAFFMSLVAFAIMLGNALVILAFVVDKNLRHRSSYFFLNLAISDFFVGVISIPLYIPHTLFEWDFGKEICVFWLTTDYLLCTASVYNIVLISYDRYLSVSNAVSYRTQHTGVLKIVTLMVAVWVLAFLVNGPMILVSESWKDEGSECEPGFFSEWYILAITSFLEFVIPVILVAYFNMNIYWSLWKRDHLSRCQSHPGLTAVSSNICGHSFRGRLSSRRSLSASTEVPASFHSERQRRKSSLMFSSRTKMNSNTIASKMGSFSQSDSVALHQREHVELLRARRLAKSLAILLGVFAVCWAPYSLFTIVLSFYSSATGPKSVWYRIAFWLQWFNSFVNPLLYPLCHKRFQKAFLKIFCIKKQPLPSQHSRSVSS
Histamine H3 receptor, sequence (Q9Y5N1 whole entry): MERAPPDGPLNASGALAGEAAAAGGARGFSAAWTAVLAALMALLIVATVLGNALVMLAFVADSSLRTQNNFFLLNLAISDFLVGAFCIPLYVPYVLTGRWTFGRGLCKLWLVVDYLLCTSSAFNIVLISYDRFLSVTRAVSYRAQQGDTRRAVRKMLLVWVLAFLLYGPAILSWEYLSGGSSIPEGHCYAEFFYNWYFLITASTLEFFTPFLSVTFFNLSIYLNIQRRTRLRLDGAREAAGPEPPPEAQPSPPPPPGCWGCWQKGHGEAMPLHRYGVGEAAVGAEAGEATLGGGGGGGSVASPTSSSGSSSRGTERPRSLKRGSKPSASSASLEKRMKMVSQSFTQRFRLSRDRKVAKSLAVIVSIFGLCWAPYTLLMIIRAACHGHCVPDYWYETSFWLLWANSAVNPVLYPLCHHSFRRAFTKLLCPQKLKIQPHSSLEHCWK
Histamine H4 receptor (Homo sapiens, UniProt Q9H3N8, Q347L), sequence (Q9H3N8 whole entry Q347L): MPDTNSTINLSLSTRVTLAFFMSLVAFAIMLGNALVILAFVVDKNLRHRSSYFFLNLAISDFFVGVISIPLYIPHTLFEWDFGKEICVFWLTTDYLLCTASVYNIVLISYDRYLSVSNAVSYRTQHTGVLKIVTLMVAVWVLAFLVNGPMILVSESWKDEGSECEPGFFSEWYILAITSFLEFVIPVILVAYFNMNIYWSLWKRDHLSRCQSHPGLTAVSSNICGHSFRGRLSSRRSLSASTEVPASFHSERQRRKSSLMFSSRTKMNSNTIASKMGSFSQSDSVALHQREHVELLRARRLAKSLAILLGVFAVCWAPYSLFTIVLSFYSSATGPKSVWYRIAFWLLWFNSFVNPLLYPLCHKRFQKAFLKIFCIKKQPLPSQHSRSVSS
Histamine H4 receptor (Homo sapiens, UniProt Q9H3N8, T178A), sequence (Q9H3N8 whole entry T178A): as the sequence (Q9H3N8 whole entry Q347L) above, with T178A, L347Q counted along it
Histamine H4 receptor (Homo sapiens, UniProt Q9H3N8, V102A), sequence (Q9H3N8 whole entry V102A): as the sequence (Q9H3N8 whole entry Q347L) above, with V102A, L347Q counted along it
Histamine H4 receptor (Homo sapiens, UniProt Q9H3N8, E182Q), sequence (Q9H3N8 whole entry E182Q): as the sequence (Q9H3N8 whole entry Q347L) above, with E182Q, L347Q counted along it
Histamine H4 receptor (Homo sapiens, UniProt Q9H3N8, N147Y), sequence (Q9H3N8 whole entry N147Y): as the sequence (Q9H3N8 whole entry Q347L) above, with N147Y, L347Q counted along it
Histamine H4 receptor (Homo sapiens, UniProt Q9H3N8, T323M), sequence (Q9H3N8 whole entry T323M): as the sequence (Q9H3N8 whole entry Q347L) above, with T323M, L347Q counted along it

In the case of `CCCCN/C(=N/Cc1ccc(Cl)cc1)SCCCc1c[nH]cn1`, the Ki (commonly a dissociation constant, usually derived from enzyme kinetics or from competition with a known ligand) in test [1] is 4.9 nM; in test [2] it was 89.1 nM.

On to `CCCCN/C(=N/Cc1ccc(Cl)c(Cl)c1)SCCCc1c[nH]cn1`, for which the inhibition constant (Ki) in test [1] is 4.68 nM; in test [2], 89.1 nM.

Regarding `Clc1ccc(C/N=C(/NCc2ccccc2)SCCCc2c[nH]cn2)cc1`, the Ki is 17 nM in test [1] and 229 nM in test [2].

Consider `O=[N+]([O-])c1ccc(C/N=C(/NC2CCCCC2)SCCCc2c[nH]cn2)cc1`, for which the Ki in test [1] is 1.15 nM; in test [2], 135 nM.

In the case of `N#Cc1ccc(C/N=C(/NC2CCCCC2)SCCCc2c[nH]cn2)cc1`, the Ki is 1.62 nM in test [1] and 126 nM in test [2].

Turning to `CC(C)(C)N/C(=N/C1CCCC1)SCCCc1c[nH]cn1`, the inhibitory constant (Ki) in test [1] is 67.6 nM; in test [2], 29.5 nM.

Regarding `NC(=NCc1ccc(Cl)cc1)SCCCc1cnc[nH]1` [CLOBENPROPIT], the Ki in test [3] was 2.51 nM; in test [4], 1.58 nM; in test [5], 1 nM; in test [6] it was 15.8 nM; in test [7], 10 nM; in test [8], 50.1 nM.

On to `Clc1ccc(CN=C(NC2CCCCC2)SCCCc2cnc[nH]2)cc1`, for which the Ki in test [3] is 12.6 nM; in test [4] it was 12.6 nM; in test [1], 1.05 nM; in test [5], 12.6 nM; in test [6], 316 nM; in test [7], 63.1 nM. Moreover, the Ki in test [2] was 47.9 nM; in test [8] it was 158 nM.

As to `CCCCN/C(=N/C1CCCC1)SCCCc1c[nH]cn1`, the values for the Ki in test [1] and in test [2] were 46.8 nM and 16.2 nM, respectively.

Regarding `Clc1ccc(C/N=C(/NCc2ccccc2)SCCCc2c[nH]cn2)cc1Cl`, the results for the inhibition constant Ki in test [1] and in test [2] were 32.4 nM and 380 nM, respectively.

Regarding `Clc1ccc(C/N=C(/NC2CCCCC2)SCCCc2c[nH]cn2)cc1Cl`, the Ki in test [1] was 1.02 nM; in test [2] it was 148 nM.

In the case of `c1nc(CCCS/C(=N\C2CCCC2)NC2CCCCC2)c[nH]1`, the values for the Ki in test [1] and in test [2] were 18.6 nM and 31.6 nM, respectively.

As to `c1ccc(CN/C(=N/C2CCCCC2)SCCCc2c[nH]cn2)cc1`, the Ki in test [1] was 9.77 nM; in test [2], 75.9 nM.

With `c1ccc(CN/C(=N/C2CCCC2)SCCCc2c[nH]cn2)cc1`, the Ki in test [1] and in test [2] was 42.7 nM in each case.
